From ChEMBL document CHEMBL2429806, “Designed Trpzip-3 β-Hairpin Inhibits Amyloid Formation in Two Different Amyloid Systems” (ACS Med Chem Lett, 2013)

Target: Transthyretin (Homo sapiens) (UniProt P02766)
Assay: Inhibition of transthyretin (unknown origin) aggregation at 2 mol equiv measured at 36 hrs by congo red assay relative to control
Outline: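 TTR aggregation was induced at pH 4.5 with or without the test agent. Aggregation was scored by Congo red at its peak, 36 h. Thioflavin T was not usable because dissolved, filtered TTR gives high background fluorescence.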

In the case of `O=C(O)c1cc(-c2ccc(F)cc2F)ccc1O`, the inhibition is reported as > 90%.
